ChEMBL document CHEMBL1153428, “Synthesis and structure-activity relationships of amide derivatives of (4,4-difluoro-1,2,3,4-tetrahydro-5H-1-benzazepin-5-ylidene)acetic acid as selective arginine vasopressin V2 receptor agonists” (Bioorg Med Chem, 2009)
Active and inactive are the calls of the source. The rule behind the calls is not given here.

How the values were obtained:
Vasopressin V2 receptor [1] = target: T1, Vasopressin V2 receptor (Homo sapiens, UniProt P30518); assay: Displacement of [3H]vasopressin from human V2 receptor expressed in CHO cells; type: cell-based
T1 sequence (P30518 whole entry): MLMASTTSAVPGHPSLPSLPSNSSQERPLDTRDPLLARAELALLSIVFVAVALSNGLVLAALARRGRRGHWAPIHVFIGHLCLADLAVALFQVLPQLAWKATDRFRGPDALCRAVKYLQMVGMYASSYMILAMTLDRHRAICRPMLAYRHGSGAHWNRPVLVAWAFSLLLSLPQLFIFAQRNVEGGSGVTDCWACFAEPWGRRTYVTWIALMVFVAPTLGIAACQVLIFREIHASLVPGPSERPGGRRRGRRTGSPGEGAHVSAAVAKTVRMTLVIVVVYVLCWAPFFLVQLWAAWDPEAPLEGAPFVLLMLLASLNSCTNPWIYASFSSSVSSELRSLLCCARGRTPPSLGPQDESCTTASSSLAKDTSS

Vasopressin V1a receptor = Vasopressin V1a receptor (Homo sapiens, UniProt P37288); assay: Displacement of [3H]vasopressin from human V1a receptor expressed in CHO cells; type: cell-based
Vasopressin V1a receptor, sequence (P37288 whole entry): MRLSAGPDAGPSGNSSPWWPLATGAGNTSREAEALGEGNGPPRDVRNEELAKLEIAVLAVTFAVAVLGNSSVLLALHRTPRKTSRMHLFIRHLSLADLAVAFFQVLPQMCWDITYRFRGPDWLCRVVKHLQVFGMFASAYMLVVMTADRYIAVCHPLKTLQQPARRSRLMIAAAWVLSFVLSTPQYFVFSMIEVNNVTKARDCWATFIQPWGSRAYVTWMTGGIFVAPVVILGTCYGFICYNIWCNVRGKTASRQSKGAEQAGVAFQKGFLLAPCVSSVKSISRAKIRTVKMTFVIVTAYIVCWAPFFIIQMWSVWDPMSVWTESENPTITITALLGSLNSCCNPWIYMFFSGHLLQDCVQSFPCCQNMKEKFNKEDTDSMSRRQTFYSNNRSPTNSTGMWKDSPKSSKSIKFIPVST
In short: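 Membrane receptors from CHO cells expressing human V1a were used in a radioligand competition binding format. Ki values come from triplicate assays.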

Homo sapiens = species: Homo sapiens; assay: Selectivity for human V1a receptor to human V2 receptor
Vasopressin V2 receptor [2] = target: T1, Vasopressin V2 receptor; assay: Agonist activity at human V2 receptor expressed in CHO cells assessed as increase in cAMP level; type: functional, cell-based
In short: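 CHO cells stably expressing human V2 were grown in α-MEM with 10% FBS and 0.1% amethopterin at 37 °C, then serum-starved for 24 h. Compound was added in α-MEM with 1 mmol/L IBMX and 0.1% BSA for 10 min at 37 °C. Cells were lysed in PBS with 0.2% Triton X-100 and cAMP was read by HTRF. EC50 was derived by logistic regression; Emax was expressed as % of the AVP maximum. Assays were run in triplicate.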

Vasopressin V2 receptor [3] = target: T1, Vasopressin V2 receptor; assay: Intrinsic activity at human V2 receptor expressed in CHO cells assessed as increase in cAMP level relative to arginine vasopressin; type: functional, cell-based
In short: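 CHO cells stably expressing human V2 receptors, grown in α-MEM with 10% FBS, serum-starved 24 h. Compound added in α-MEM with 1 mmol/L IBMX and 0.1% BSA, 10 min at 37 °C. Cells lysed in PBS with 0.2% Triton X-100; cAMP read by HTRF. Maximum response expressed as % of AVP maximum (100%); triplicate.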

Rattus norvegicus = assay: Antidiuretic effect in iv dosed water-loaded Wistar rat assessed as suppression of urinary excretion within 4 hrs; type: functional, organism-based; details: Urine
Cytochrome P450 2C9 = Cytochrome P450 2C9 (Homo sapiens, UniProt P11712); assay: Inhibition of recombinant CYP2C9 by fluorescent P450 inhibition assay
Cytochrome P450 2C9, sequence (P11712 whole entry): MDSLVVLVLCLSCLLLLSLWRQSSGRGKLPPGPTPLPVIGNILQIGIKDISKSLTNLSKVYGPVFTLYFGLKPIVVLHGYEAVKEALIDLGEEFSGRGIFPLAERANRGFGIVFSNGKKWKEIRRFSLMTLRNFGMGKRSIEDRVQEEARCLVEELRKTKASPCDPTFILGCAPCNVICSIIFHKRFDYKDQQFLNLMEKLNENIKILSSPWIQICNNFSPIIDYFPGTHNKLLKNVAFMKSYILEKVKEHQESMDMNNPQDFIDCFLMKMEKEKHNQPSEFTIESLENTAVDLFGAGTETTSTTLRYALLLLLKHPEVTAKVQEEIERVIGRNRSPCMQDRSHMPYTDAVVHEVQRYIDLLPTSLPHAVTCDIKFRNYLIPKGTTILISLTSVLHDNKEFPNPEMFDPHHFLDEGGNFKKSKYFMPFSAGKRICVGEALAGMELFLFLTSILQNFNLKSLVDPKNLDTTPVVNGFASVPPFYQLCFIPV

Cytochrome P450 2C19 = Cytochrome P450 2C19 (Homo sapiens, UniProt P33261); assay: Inhibition of recombinant CYP2C19 by fluorescent P450 inhibition assay
Cytochrome P450 2C19, sequence (P33261 whole entry): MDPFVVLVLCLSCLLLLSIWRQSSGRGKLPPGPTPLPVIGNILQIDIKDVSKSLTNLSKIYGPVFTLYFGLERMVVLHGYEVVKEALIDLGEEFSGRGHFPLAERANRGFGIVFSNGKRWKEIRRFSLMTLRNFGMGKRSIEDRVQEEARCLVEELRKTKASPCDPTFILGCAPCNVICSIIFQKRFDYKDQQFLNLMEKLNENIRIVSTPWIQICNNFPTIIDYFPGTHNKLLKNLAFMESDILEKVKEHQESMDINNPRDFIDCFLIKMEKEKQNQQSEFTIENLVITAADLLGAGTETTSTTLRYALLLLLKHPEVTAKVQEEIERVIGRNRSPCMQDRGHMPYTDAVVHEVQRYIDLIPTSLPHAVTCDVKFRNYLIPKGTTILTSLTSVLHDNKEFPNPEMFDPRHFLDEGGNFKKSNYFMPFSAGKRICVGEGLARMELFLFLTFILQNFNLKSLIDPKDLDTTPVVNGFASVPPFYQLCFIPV

Cytochrome P450 2D6 = Cytochrome P450 2D6 (Homo sapiens, UniProt P10635); assay: Inhibition of recombinant CYP2D6 by fluorescent P450 inhibition assay
Cytochrome P450 2D6, sequence (P10635 whole entry): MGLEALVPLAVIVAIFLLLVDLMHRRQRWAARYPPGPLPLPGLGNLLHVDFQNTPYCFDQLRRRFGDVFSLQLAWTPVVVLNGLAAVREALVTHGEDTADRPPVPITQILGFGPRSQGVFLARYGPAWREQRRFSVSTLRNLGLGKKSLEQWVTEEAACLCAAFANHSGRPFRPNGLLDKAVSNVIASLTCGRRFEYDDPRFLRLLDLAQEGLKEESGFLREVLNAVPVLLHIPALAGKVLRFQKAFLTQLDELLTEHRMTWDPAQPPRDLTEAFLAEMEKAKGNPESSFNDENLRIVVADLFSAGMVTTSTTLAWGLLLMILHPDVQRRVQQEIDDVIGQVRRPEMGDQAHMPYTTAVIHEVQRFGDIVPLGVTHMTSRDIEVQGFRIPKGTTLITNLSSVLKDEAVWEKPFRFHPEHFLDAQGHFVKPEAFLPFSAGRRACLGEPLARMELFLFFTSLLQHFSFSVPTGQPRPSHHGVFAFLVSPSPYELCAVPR

Cytochrome P450 3A4 = Cytochrome P450 3A4 (Homo sapiens, UniProt P08684); assay: Inhibition of CYP3A4 in human liver microsome assessed as 1'-hydroxymidazolam formation by competitive inhibition assay
Cytochrome P450 3A4, sequence (P08684 whole entry): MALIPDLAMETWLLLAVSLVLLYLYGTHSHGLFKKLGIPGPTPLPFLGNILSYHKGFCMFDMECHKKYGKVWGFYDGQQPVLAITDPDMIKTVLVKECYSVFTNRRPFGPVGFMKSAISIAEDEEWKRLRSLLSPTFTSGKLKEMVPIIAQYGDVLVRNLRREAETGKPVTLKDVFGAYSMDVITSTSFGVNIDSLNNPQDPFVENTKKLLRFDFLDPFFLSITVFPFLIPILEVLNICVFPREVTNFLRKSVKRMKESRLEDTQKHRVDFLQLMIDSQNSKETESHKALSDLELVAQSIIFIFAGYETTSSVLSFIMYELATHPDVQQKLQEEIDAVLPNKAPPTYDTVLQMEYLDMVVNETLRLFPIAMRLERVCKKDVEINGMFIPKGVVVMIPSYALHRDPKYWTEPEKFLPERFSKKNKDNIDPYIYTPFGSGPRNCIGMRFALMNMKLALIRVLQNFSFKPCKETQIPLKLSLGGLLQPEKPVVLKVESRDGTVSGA

SMILES	Ki (Vasopressin V2 receptor [1]) [nM]	Ki (Vasopressin V1a receptor) [nM]	Ratio Ki (Homo sapiens)	other results
Cc1ccn(-c2ccc(C(=O)N3CCC(F)(F)/C(=C\C(N)=O)c4ccccc43)c(Cl)c2)n1	33	190	5.8	–
Cc1ccn(-c2ccc(C(=O)N3CCC(F)(F)/C(=C\C(=O)NCC(N)=O)c4ccccc43)c(Cl)c2)n1	11	40	3.6	–
COc1cccc(CNC(=O)/C=C2/c3ccccc3N(C(=O)c3ccc(-n4ccc(C)n4)cc3Cl)CCC2(F)F)n1	16	47	2.9	–
Cc1ccn(-c2ccc(C(=O)N3CCC(F)(F)/C(=C\C(=O)NCc4cccc(C#N)n4)c4ccccc43)c(Cl)c2)n1	7.4	22	3	–
Cc1cccc(CNC(=O)/C=C2/c3ccccc3N(C(=O)c3ccc(-n4ccc(C)n4)cc3Cl)CCC2(F)F)n1	–	30	5.4	–
Cc1ccn(-c2ccc(C(=O)N3CCC(F)(F)/C(=C\C(=O)NCc4cccc(N(C)C)n4)c4ccccc43)c(Cl)c2)n1	11	48	4.4	–
Cc1ccn(-c2ccc(C(=O)N3CCC(F)(F)/C(=C\C(=O)NCCN(C)C)c4ccccc43)c(Cl)c2)n1	53	59	1.1	–
Cc1ccn(-c2ccc(C(=O)N3CCC(F)(F)/C(=C\C(=O)NCc4nc5ccccc5s4)c4ccccc43)c(Cl)c2)n1	11	55	5	–
Cc1ccn(-c2ccc(C(=O)N3CCC(F)(F)/C(=C\C(=O)NCc4nc5ccccc5[nH]4)c4ccccc43)c(Cl)c2)n1	12	72	6	–
Cc1ccn(-c2ccc(C(=O)N3CCC(F)(F)/C(=C\C(=O)NCCO)c4ccccc43)c(Cl)c2)n1	9.7	28	–	EC50 (Vasopressin V2 receptor [2]): 6.3 nM; Emax (Vasopressin V2 receptor [3]): 93.9%; Activity (Rattus norvegicus): Active
CCCNC(=O)/C=C1/c2ccccc2N(C(=O)c2ccc(-n3ccc(C)n3)cc2Cl)CCC1(F)F	18	13	0.72	–
Cc1ccn(-c2ccc(C(=O)N3CCC(F)(F)/C(=C\C(=O)NCC(=O)O)c4ccccc43)c(Cl)c2)n1	22	230	10	–
Cc1ccn(-c2ccc(C(=O)N3CCC(F)(F)/C(=C\C(=O)O)c4ccccc43)c(Cl)c2)n1	25	6300	252	EC50 (Vasopressin V2 receptor [2]): 4.2 nM; Emax (Vasopressin V2 receptor [3]): 92.4%; IC50 (Cytochrome P450 2C9): > 20000 nM; IC50 (Cytochrome P450 2C19): > 20000 nM; IC50 (Cytochrome P450 2D6): 11000 nM; IC50 (Cytochrome P450 3A4): > 20000 nM; Activity (Rattus norvegicus): inactive

The next lines start with results.

Ki (Vasopressin V2 receptor [1]) [nM]	Ki (Vasopressin V1a receptor) [nM]	Ratio Ki (Homo sapiens)	SMILES	other results
20	15	0.75	Cc1ccn(-c2ccc(C(=O)N3CCC(F)(F)/C(=C\C(=O)NCc4ccncc4)c4ccccc43)c(Cl)c2)n1	–
–	26	–	Cc1ccn(-c2ccc(C(=O)N3CCC(F)(F)/C(=C\C(=O)NCc4ccccn4)c4ccccc43)c(Cl)c2)n1	–
14	57	4.1	Cc1ccn(-c2ccc(C(=O)N3CCC(F)(F)/C(=C\C(=O)NCc4cnccn4)c4ccccc43)c(Cl)c2)n1	–
3.4	43	–	Cc1ccn(-c2ccc(C(=O)N3CCC(F)(F)/C(=C\C(=O)NCc4cccnn4)c4ccccc43)c(Cl)c2)n1	EC50 (Vasopressin V2 receptor [2]): 16 nM; Emax (Vasopressin V2 receptor [3]): 86.4%; Activity (Rattus norvegicus): Active
10	38	3.8	Cc1ccn(-c2ccc(C(=O)N3CCC(F)(F)/C(=C\C(=O)NCc4cccc(N)n4)c4ccccc43)c(Cl)c2)n1	–
19	43	2.3	Cc1ccn(-c2ccc(C(=O)N3CCC(F)(F)/C(=C\C(=O)NCc4ccccc4)c4ccccc43)c(Cl)c2)n1	–
11	43	3.9	Cc1ccn(-c2ccc(C(=O)N3CCC(F)(F)/C(=C\C(=O)NCc4nccs4)c4ccccc43)c(Cl)c2)n1	–
11	44	4	Cc1ccn(-c2ccc(C(=O)N3CCC(F)(F)/C(=C\C(=O)NCc4ccncn4)c4ccccc43)c(Cl)c2)n1	–
27	72	2.7	Cc1ccn(-c2ccc(C(=O)N3CCC(F)(F)/C(=C\C(=O)NCc4ccco4)c4ccccc43)c(Cl)c2)n1	–
21	40	1.9	Cc1ccn(-c2ccc(C(=O)N3CCC(F)(F)/C(=C\C(=O)NCc4cccnc4)c4ccccc43)c(Cl)c2)n1	–
